Experimental data as given in ChEMBL document CHEMBL1255487, “Preclinical evaluation of the antifolate QN254, 5-chloro- N'6'-(2,5-dimethoxy-benzyl)-quinazoline-2,4,6-triamine, as an antimalarial drug candidate” (Antimicrob Agents Chemother, 2010).
pIC50, pKi: −log10 of the molar value.

Tests used:
Plasmodium berghei [1] = assay: Antimalarial activity against Plasmodium berghei ANKA infected in NMRI mice (Mus musculus) assessed as reduction in parasitemia at 3 times 30 mg/kg, perorally measured on day 3 postinfection; format: functional; design: scale not given: the % may be the effect or the level left; details: route oral
Method in brief: (§1)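 P. berghei ANKA given intravenously to groups of 5 female NMRI mice (20–22 g): 0.2 ml of 1 × 10^8 parasitized erythrocytes/ml from a donor mouse. Oral dosing in 0.5% carboxymethyl cellulose. Parasitemia counted by microscopy. Activity is the control-minus-treated parasitemia difference, expressed as percent of untreated controls.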

Plasmodium berghei [2] = assay: Antimalarial activity against Plasmodium berghei ANKA infected in NMRI mice (Mus musculus) assessed as survival rate at 30 mg/kg, perorally administered as single dose; format: functional; details: route oral
Method in brief: (§2)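 Infection: 5 female NMRI mice (20–22 g) per group, inoculated intravenously with 0.2 ml of donor blood at 1 × 10^8 parasitized erythrocytes/ml. Oral administration in 0.5% carboxymethyl cellulose. Survival time recorded up to 30 days after infection and averaged per group.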

Plasmodium berghei [3] = assay: Antimalarial activity against Plasmodium berghei ANKA infected in NMRI mice (Mus musculus) assessed as survival rate at 60 mg/kg, perorally administered as single dose; format: functional; details: route oral; method in brief: as §2
Plasmodium berghei [4] = assay: Antimalarial activity against Plasmodium berghei ANKA infected in NMRI mice (Mus musculus) assessed as mean survival time at 3 times 30 mg/kg, perorally; format: functional; details: route oral; method in brief: as §2
Plasmodium berghei [5] = assay: Antimalarial activity against Plasmodium berghei ANKA infected in NMRI mice (Mus musculus) assessed as cure rate at 10 mg/kg, perorally administered as single dose […]; format: functional; details: route oral
Method in brief: (§3)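 Female NMRI mice (20–22 g), 5 per group, infected intravenously with 0.2 ml of 1 × 10^8 parasitized erythrocytes/ml from a fresh donor mouse. Compound suspended in 0.5% carboxymethyl cellulose and given orally. Survival followed to day 30 post-infection; an animal was scored cured if it survived to day 30 without parasites.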

Plasmodium berghei [6] = assay: Antimalarial activity against Plasmodium berghei ANKA infected in NMRI mice (Mus musculus) assessed as cure rate at 30 mg/kg, perorally administered as single dose […]; format: functional; details: route oral; method in brief: as §3
Plasmodium berghei [7] = assay: Antimalarial activity against Plasmodium berghei ANKA infected in NMRI mice (Mus musculus) assessed as cure rate at 60 mg/kg, perorally administered as single dose […]; format: functional; details: route oral; method in brief: as §3
Plasmodium berghei [8] = assay: Antimalarial activity against Plasmodium berghei ANKA infected in NMRI mice (Mus musculus) assessed as cure rate at 3 times 30 mg/kg, perorally measured […]; format: functional; details: route oral; method in brief: as §3
Plasmodium berghei [9] = assay: Antimalarial activity against Plasmodium berghei ANKA infected in NMRI mice (Mus musculus) assessed as cure rate at 3 times 100 mg/kg, perorally measured on […]; format: functional; details: route oral; method in brief: as §3
Mus musculus [10] = assay: Toxicity in NMRI mice (Mus musculus) infected with Plasmodium berghei ANKA at 15 mg/kg, perorally administered as single dose measured up to 30 days postinfection; format: organism-based; design: dose 15 mg/kg, route oral; details: in vivo, po, 720 h
Mus musculus [11] = assay: Toxicity in NMRI mice (Mus musculus) infected with Plasmodium berghei ANKA at 100 mg/kg, perorally administered as single dose measured up to 30 days postinfection; format: organism-based; design: dose 100 mg/kg, route oral; details: in vivo, po, 720 h
Mus musculus [12] = assay: Toxicity in NMRI mice (Mus musculus) infected with Plasmodium berghei ANKA at 3 times 30 mg/kg, perorally measured up to 30 days postinfection; format: organism-based; design: dose 30 mg/kg, route oral; details: in vivo, po, 720 h
Mus musculus [13] = assay: Toxicity in NMRI mice (Mus musculus) infected with Plasmodium berghei ANKA at 3 times 60 mg/kg, perorally measured up to 30 days postinfection; format: organism-based; design: dose 60 mg/kg, route oral; details: in vivo, po, 720 h
Dihydrofolate reductase = target: T1, Dihydrofolate reductase (Homo sapiens, UniProt P00374); assay: Binding affinity to human recombinant DHFR expressed in Escherichia coli BL21(DE3) by competitive binding assay
T1 sequence (P00374 whole entry): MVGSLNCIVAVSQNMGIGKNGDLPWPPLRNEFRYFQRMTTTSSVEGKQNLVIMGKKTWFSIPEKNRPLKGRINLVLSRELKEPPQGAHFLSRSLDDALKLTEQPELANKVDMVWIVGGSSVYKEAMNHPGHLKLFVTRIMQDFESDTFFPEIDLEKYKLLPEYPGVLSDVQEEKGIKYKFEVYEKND

Rattus norvegicus = assay: Toxicity in Wistar rat assessed as occurrence of bone marrow degeneration at => 50 mg/kg, po after 2 weeks; format: organism-based; design: dose 50 mg/kg, route oral; details: in vivo, 336 h
Method in brief: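 Male Wistar rats, about 10 weeks old (254–292 g), 5 per group, gavaged daily with 50, 150 or 500 mg/kg/day. Vehicle was 10% of 1% aqueous Solutol HS15 plus 90% of 0.5% aqueous methylcellulose; exploratory 2-week design. Clinical observations, body weight, food intake, hematology, clinical chemistry and gross pathology recorded. Histopathology covered gross lesions and selected organs in the control and low-dose groups.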

Plasmodium falciparum = assay: Antimalarial activity against pyrimethamine-resistant Plasmodium falciparum clinical isolate harboring S108N, C59R mutation in DHFR assessed as decrease in parasitaemia; format: functional, organism-based
Method in brief: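 P. falciparum grown in RPMI 1640 with 10% (v/v) human serum, 25 mM bicarbonate, 2 mM glutamine, 25 mM HEPES, 5 nM para-aminobenzoic acid and 23 nM folic acid. Parasites exposed to a concentration series. Read-out is [3H]hypoxanthine incorporation into nucleic acid. IC50 taken from non-linear regression of the dose–response curve.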

[14] = Cmax in Wistar rat at 25 mg/kg, po; format: ADME, organism-based; design: dose 25 mg/kg, route oral; details: in vivo
Method in brief: (§4)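 Rats dosed with 25 mg/kg p.o. as a 2.5 mg/ml suspension in 0.5% CMC, or with 5 mg/kg i.v. at 1 mg/ml in 10% NMP, 30% PEG 400 and 60% of 10% vitamin E-TPGS. Plasma sampled over time, extracted with acidified acetonitrile (8:1) and quantified by LC-MS, LLOQ 12 ng/ml.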

[15] = Tmax in CD-1 mouse at 25 mg/kg, po; format: ADME, organism-based; design: dose 25 mg/kg, route oral; details: in vivo
Method in brief: (§5)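 Mice dosed with 25 mg/kg p.o. as a 2.5 mg/ml suspension in 0.5% CMC, or with 5 mg/kg i.v. at 1 mg/ml in 10% NMP, 30% PEG 400 and 60% of 10% vitamin E-TPGS. Blood sampled at several time points. Plasma extracted with acidified acetonitrile (8:1) and quantified by LC-MS, LLOQ 12 ng/ml.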

[16] = Tmax in Wistar rat at 25 mg/kg, po; format: ADME, organism-based; design: dose 25 mg/kg, route oral; details: in vivo; method in brief: as §4
[17] = AUC in CD-1 mouse at 25 mg/kg, po; format: ADME, organism-based; design: dose 25 mg/kg, route oral; details: plasma; method in brief: as §5
[18] = AUC in Wistar rat at 25 mg/kg, po; format: ADME, organism-based; design: dose 25 mg/kg, route oral; details: plasma; method in brief: as §4
[19] = Half life in CD-1 mouse at 25 mg/kg, po; format: ADME, organism-based; design: dose 25 mg/kg, route oral; details: in vivo; method in brief: as §5
[20] = Volume of distribution in Wistar rat at 5 mg/kg, iv; format: ADME, organism-based; design: dose 5 mg/kg, route intravenous; details: in vivo; method in brief: as §4
[21] = Half life in Wistar rat at 5 mg/kg, iv; format: ADME, organism-based; design: dose 5 mg/kg, route intravenous; details: in vivo; method in brief: as §4
Plasmodium berghei [22] = assay: Antimalarial activity against Plasmodium berghei ANKA infected in NMRI mice (Mus musculus) assessed as reduction in parasitemia at 10 mg/kg, perorally administered as single dose measured on day 3 postinfection; format: functional; design: scale not given: the % may be the effect or the level left; details: route oral; method in brief: as §1
Plasmodium berghei [23] = assay: Antimalarial activity against Plasmodium berghei ANKA infected in NMRI mice (Mus musculus) assessed as reduction in parasitemia at 60 mg/kg, perorally administered as single dose measured on day 3 postinfection; format: functional; design: scale not given: the % may be the effect or the level left; details: route oral; method in brief: as §1
[24] = AUC (0 to 24 hrs) in NMRI mouse at 26.5 mg/kg, po; details: plasma

COc1ccc(OC)c(CNc2ccc3nc(N)nc(N)c3c2Cl)c1
Activity (Plasmodium berghei [1]): >99.99% | Survival (Plasmodium berghei [2]): 8.1 days | Survival (Plasmodium berghei [3]): 12 days | Survival (Plasmodium berghei [4]): 28.4 days | Activity (Plasmodium berghei [5]): 0% | Activity (Plasmodium berghei [6]): 0% | Activity (Plasmodium berghei [7]): 0% | Activity (Plasmodium berghei [8]): 80% | Activity (Plasmodium berghei [9]): 20% | Activity (Mus musculus [10]): 0% | Activity (Mus musculus [11]): 0% | Activity (Mus musculus [12]): 0% | Activity (Mus musculus [13]): 40% | pKi (Dihydrofolate reductase): 7.99 | Activity (Rattus norvegicus): Toxic | pIC50 (Plasmodium falciparum): 8.35 | Cmax [14]: 2.8 µM | Tmax [15]: 4 h | Tmax [16]: 4 h | AUC [17]: 44.6 µM·h | AUC [18]: 67.3 µM·h | half-life [19]: 4.84 h | Vd [20]: 4.7 L/kg | half-life [21]: 3.5 h | Activity (Plasmodium berghei [22]): 59% | Activity (Plasmodium berghei [23]): >99.99% | AUC(0-t) at 24 h [24]: 17 µg·h/mL
